# Bioassay records from PubChem.
# This is a sample that favours compounds with a hit; in the whole collection about 4.2% have one here.
# hERG rescue: hERG (human) protection from proarrhythmic block; activation (rescue from dofetilide block), less the hit threshold, % at 10 µM; actives 0.51% (n = 310,000); CHO-hERG, FluxOR thallium flux, dofetilide IC70 present; Q12809;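 active means activation above the mean of controls blocked by dofetilide plus 5 SD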;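 further: thallium influx through hERG after potassium depolarization seen as dye fluorescence rise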
# Target sequence (Q12809 whole entry, looked up): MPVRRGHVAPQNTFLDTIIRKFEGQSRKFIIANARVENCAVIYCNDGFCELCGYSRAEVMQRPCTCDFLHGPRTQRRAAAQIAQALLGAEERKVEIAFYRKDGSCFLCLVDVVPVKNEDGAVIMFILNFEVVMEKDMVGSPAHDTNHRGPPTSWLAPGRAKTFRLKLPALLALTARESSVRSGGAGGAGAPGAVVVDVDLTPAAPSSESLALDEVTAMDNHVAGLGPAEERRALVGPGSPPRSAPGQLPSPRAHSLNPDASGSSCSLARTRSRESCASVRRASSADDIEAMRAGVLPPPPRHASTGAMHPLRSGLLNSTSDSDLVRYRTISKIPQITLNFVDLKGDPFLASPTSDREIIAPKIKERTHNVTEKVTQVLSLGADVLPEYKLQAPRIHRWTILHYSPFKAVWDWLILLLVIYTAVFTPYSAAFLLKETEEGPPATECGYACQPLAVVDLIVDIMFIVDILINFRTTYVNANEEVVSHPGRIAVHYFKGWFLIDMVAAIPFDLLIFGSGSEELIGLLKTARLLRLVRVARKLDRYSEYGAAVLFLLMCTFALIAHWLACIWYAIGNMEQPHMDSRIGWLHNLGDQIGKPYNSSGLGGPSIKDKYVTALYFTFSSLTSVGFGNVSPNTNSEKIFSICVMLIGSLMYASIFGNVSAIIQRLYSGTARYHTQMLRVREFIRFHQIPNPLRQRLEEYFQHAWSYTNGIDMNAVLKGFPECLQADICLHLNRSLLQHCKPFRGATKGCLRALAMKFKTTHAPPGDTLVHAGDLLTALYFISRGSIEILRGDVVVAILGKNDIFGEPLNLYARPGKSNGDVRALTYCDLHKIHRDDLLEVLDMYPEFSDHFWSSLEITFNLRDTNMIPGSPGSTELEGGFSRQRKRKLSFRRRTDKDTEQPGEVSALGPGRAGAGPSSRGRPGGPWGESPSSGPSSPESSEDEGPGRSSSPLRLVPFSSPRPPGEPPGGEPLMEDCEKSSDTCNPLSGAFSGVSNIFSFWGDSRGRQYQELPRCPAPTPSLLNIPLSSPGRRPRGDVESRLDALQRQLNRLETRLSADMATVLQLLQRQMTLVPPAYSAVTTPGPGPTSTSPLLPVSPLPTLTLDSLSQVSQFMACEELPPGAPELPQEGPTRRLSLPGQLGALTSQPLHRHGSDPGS
# SUMO Mot1 rescue: blocks SUMOylation pathway, rescuing yeast Mot1-301 growth; S. cerevisiae Mot1-301 growth rescue, ATP luminescence, 38.5C; percent above DMSO median, 100 means doubled; growth rescue, % at 18.8 µM; actives 1% (n = 320,000); AID 2716;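 active means every valid replicate shows activation above 250% relative to neutral control wells; inactive means the rest, any valid replicate at or below 250%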
# AI-2 QS modul: Vibrio harveyi AI-2 quorum sensing modulation. Vibrio harveyi JMH597 AI-2 luminescence/OD600 ratio, 9 h; hits give low values; strain lacks LuxN and CqsS sensors; 0 = neutral-control median. activity change, % at 7.5 µM. actives 0.4% (n = 300,000). AID 2094; in the data active means activity change below about -75%, passing the limit was not always enough; inconclusive means no clear call, values can overlap the other calls;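 further: luminescence divided by OD600 gain over 9 h not by final OD600 alone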
# KCNQ1 act: potentiates or activates the human KCNQ1 potassium channel; CHO-K1 KCNQ1, thallium flux FluxOR fluorescence; hits give high values; B-score at 10 µM; AID 2648; actives 0.35% (n = 310,000);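 active means fluorescence ratio B-score, a plate-corrected score, at least three library SD, with initial intensity B-score within 5 SD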
#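 System: Stable KCNQ1 CHO-K1 line | Incubation: 90 min dye loading and 20 min compound exposure, both at room temperature | Measure: Ratio B score | Medium: Assay buffer for compound exposure, DMSO matched across wells | Compound dosing: Single-concentration screen | Probe or stimulus: K+/Tl+ depolarizing stimulus | Measured by: Kinetic FluxOR fluorescence, 10 s baseline plus 110 s post-stimulus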
# KCNQ1 block: human KCNQ1 channel inhibition | CHO-K1 KCNQ1, FluxOR thallium flux fluorescence; hits give high values | actives 1.3% (n = 310,000) | P51787 | B-score at 10 µM | AID 2642;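 active means compounds whose thallium flux B-score, printed positive for inhibition, exceeds three library SD while starting fluorescence stays within three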;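 further: channel opened by potassium depolarization with thallium stimulus after 20 min compound exposure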
# KCC2 mod: modulates chloride dependent transport by human KCC2 | AID 1456 | actives 2.2% (n = 190,000) | KCC2 cells, thallium flux FluoZin-2 fluorescence | B-score of Tl+ flux slope (higher = more flux/activation; lower = inhibition) at 10 µM;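 active means thallium flux slope and its plate-corrected score both differing from the plate sample mean at a set confidence after two filtering rounds, in either direction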;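 further: slope of fluorescence scaled to starting intensity during 10 to 20 s after thallium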
# KCC2 sec1: KCC2 (human) modulation, secondary assay; AID 1713; HEK293-KCC2, thallium flux, FluoZin2 fluorescence; hits give high values; normalised thallium flux (F/F0 slope) at 10 µM; shares compounds with KCC2 mod; actives 15% (n = 3,700);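 active means thallium flux slope above the same plate's solvent-only control mean plus 3 SD; inconclusive means the two replicate wells disagree; inactive means no significant difference from solvent-only control wells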
# KCC2 bumet counter: bumetanide-insensitive thallium flux in KCC2 cells with ouabain, counter-screen. actives 49% (n = 3,700). HEK293-KCC2 + bumetanide/ouabain, thallium flux FluoZin2; hits give high values. AID 1714. shares compounds with KCC2 mod. normalized thallium flux at 10 µM;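 active means thallium entry rate above the same plate's blocked-transporter control wells by more than 3 SD; inconclusive means the two repeat wells disagree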;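 further: raw slope of fluorescence over initial fluorescence between 10 and 20 s after thallium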
# KCC2 secondary2: confirmation of human KCC2 transport modulators; shares compounds with KCC2 mod; HEK293-KCC2, thallium flux FluoZin2 fluorescence; actives lie on both sides; F/F0 rise rate, 10–20 s post-thallium; normalized thallium flux at 10 µM; actives 23% (n = 3,700); AID 1715;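 active means thallium flux slope more than 3 SD above or below the plate's solvent-only control mean, mostly below; inconclusive means the two repeat wells disagreed; inactive means no significant shift from solvent-only controls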
# HEK counter1: parental HEK flux effect, counter-screen. shares compounds with KCC2 mod. thallium flux rate (normalised fluorescence) at 10 µM. AID 1716. HEK293 parental cells, thallium flux FluoZin2, ouabain; baseline-ratio fluorescence slope, 10–20 s after thallium. actives 46% (n = 3,700);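 active means thallium flux rate significantly above the same plate's solvent-only control wells, beyond their mean plus 3 SD; inconclusive means the two replicate wells gave conflicting results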
# KCC2 ouabain: KCC2 (human) modulation, ouabain retest. HEK293-KCC2, thallium flux FluoZin2 fluorescence; bidirectional: low = inhibitor, high = activator. shares compounds with KCC2 mod. actives 48% (n = 3,700). raw Tl+ flux slope (below DMSO = inhibition, above = activation) at 10 µM;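 active means thallium flux slope beyond 3 SD from same-plate DMSO control mean in most replicates, usually higher, sometimes lower; inconclusive means repeat tests gave conflicting results; inactive means no significant difference from controls in most replicates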;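 further: slope of initial-normalized fluorescence between seconds 10 and 20 after thallium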
# HEK293 Tl flux2: parental HEK flux effect, counter-screen 2. actives 33% (n = 3,700). thallium flux slope at 10 µM. HEK293 parental, thallium flux FluoZin-2 fluorescence slope. shares compounds with KCC2 mod;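 active means thallium flux slope above the same plate's solvent-control mean plus 3 SD in both duplicate wells; inconclusive means duplicate wells that disagreed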;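 further: run without ouabain in cells lacking the KCC2 cotransporter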
# Hits are given with their value; . = inactive; ? = inconclusive; / = no result given.
SMILES,hERG rescue,SUMO Mot1 rescue,AI-2 QS modul,KCNQ1 act,KCNQ1 block,KCC2 mod,KCC2 sec1,KCC2 bumet counter,KCC2 secondary2,HEK counter1,KCC2 ouabain,HEK293 Tl flux2
COc1ccc(CCNC(=O)CSCc2ccc(Cl)cc2)cc1OC,.,.,.,.,.,.,/,/,/,/,/,/
Cc1cc[n+](-c2[nH]c(=O)sc2/C=N/NC([S-])=Nc2ccccc2)cc1C,.,.,.,.,.,.,/,/,/,/,/,/
Cc1ccc2cccc(OCC(=O)Nc3ccc4c(c3)OCO4)c2n1,.,.,.,.,.,-5.9,?,.,.,.,0.014,.
CCN(c1cccc(C)c1)c1nc2ccsc2c(=O)s1,.,.,.,.,.,/,/,/,/,/,/,/
Fc1ccc(NC(=S)N/N=C/c2ccc(F)c(F)c2)cc1,.,.,.,.,.,26.6,0.0162,0.063,.,0.0223,0.0439,0.013
CCOC(=O)c1n[nH]n2c1nc(=O)c1ccccc12,.,.,.,.,.,/,/,/,/,/,/,/
CC(=O)c1ccc(NC(=O)C(C)Sc2nnc(C3CCCCC3)o2)cc1 (configuration not stated),.,.,.,.,.,/,/,/,/,/,/,/
COc1ccc(S(=O)(=O)N(C)C[C@@H]2Oc3c(NS(C)(=O)=O)cccc3C(=O)N([C@@H](C)CO)C[C@H]2C)cc1,/,.,/,/,/,/,/,/,/,/,/,/
O=C1/C(=C/c2ccc(Cl)cc2)NC(=S)N1Cc1cccnc1,.,.,.,.,.,5.2,.,0.0088,.,0.01,.,.
CCc1nnc(NC(=O)c2cc(S(=O)(=O)N3CCN(c4ccccc4)CC3)ccc2Cl)s1,.,.,.,.,.,.,/,/,/,/,/,/
Cc1cccc(NC(=O)NCC(c2cccnc2)N2CCOCC2)c1 (configuration not stated),.,.,.,.,.,/,.,.,.,.,.,.
Cc1ccc(N(CC(=O)NCCSc2ccccn2)S(=O)(=O)c2ccc(F)cc2)cc1,.,.,.,.,.,-4.2,.,.,0.026,.,?,.
Cc1ccc(-c2csc(NC(=O)c3cc([N+](=O)[O-])ccc3N3CCOCC3)n2)cc1,.,.,.,.,.,.,/,/,/,/,/,/
CCN(C(=O)COC(=O)CNC(=O)c1ccc(C)s1)c1ccccc1,.,.,.,.,.,.,/,/,/,/,/,/
CCOC(=O)c1[nH]c2ccc(Br)cc2c1NC(=O)CCN1CCC(C(=O)OCC)CC1,.,.,.,.,.,.,.,.,?,.,.,.
NC(=S)N=Nc1c(O)n(Cc2ccc(F)cc2)c2ccccc12,.,.,.,.,.,4.7,?,0.01,.,0.014,0.029,0.012
Cc1nc(NC(=S)NC(=O)c2ccccc2)sc1C,.,.,.,.,.,46,0.015,0.06,.,0.028,0.037,0.013
CC(C)(C)SCCNC(=O)/C=C/c1cccc([N+](=O)[O-])c1,.,.,.,.,.,3.7,.,.,.,.,.,.
O=S(=O)(c1ccc(NC(=S)N/N=C/c2ccc(O)c(O)c2)cc1)N1CCOCC1,.,.,.,.,.,.,/,/,/,/,/,/
COc1ccc2[nH]c3c(N4CC(C)OC(C)C4)ncnc3c2c1 (configuration not stated),.,.,.,.,.,/,/,/,/,/,/,/
Cc1cc(F)ccc1NCC(=O)Nc1ccccc1Br,.,.,.,.,.,.,/,/,/,/,/,/
COc1ccccc1C(=O)NNC(=O)C(=O)NC(C)C,.,.,.,.,.,4.3,0.014,0.02,.,0.011,?,0.011
Cc1ccc(OCC(=O)NCC(=O)n2nc(C)cc2C)cc1,.,.,.,.,.,.,.,.,0.028,.,.,.
CCc1ccc(NC(=O)CN(c2ccc3c(c2)OCO3)S(=O)(=O)c2c(C)noc2C)cc1,.,.,.,.,.,.,/,/,/,/,/,/
CCn1nc(C)c(/C=N/NC(=S)Nc2ccc(Cl)cc2Cl)c1C,4.8,.,.,.,.,4.47,.,0.0105,.,0.0084,?,?
SMILES,hERG rescue,SUMO Mot1 rescue,AI-2 QS modul,KCNQ1 act,KCNQ1 block,KCC2 mod,KCC2 sec1,KCC2 bumet counter,KCC2 secondary2,HEK counter1,KCC2 ouabain,HEK293 Tl flux2
CC(C)(C)OC(=O)[C@H](Cc1ccccc1)NC(=O)c1nc[nH]c1C(=O)N[C@@H](Cc1ccccc1)C(=O)OC(C)(C)C,.,.,.,.,.,3.4,.,.,.,.,.,.
CCOC(=O)C1=NN(c2ccccc2)C2C(=O)N(c3ccccc3OC)C(=O)C12 (configuration not stated),.,.,.,.,.,.,/,/,/,/,/,/
CCCCN(C)CCCNC(=O)C1CC(=O)N(Cc2ccc(OC)cc2)C1 (configuration not stated),.,/,.,.,.,/,.,.,.,.,.,.
CCOc1cc(/C=N/Nc2nc(Nc3ccccc3)nc(N3CCCCC3)n2)ccc1OCC(=O)O,.,.,.,.,.,.,/,/,/,/,/,/
Cc1cccc(Cn2c(O)c(N=NC(=S)Nc3ccccc3F)c3ccccc32)c1,27,/,.,8,.,6.8,.,0.031,.,?,?,.
CCOc1ccccc1C1C(C#N)=C(N)Oc2n[nH]c(CC)c21 (configuration not stated),.,.,.,.,.,-4.87,.,.,.,.,.,.
Fc1ccc(/C=N/NC(=S)Nc2ccc(Cl)cc2Cl)cc1,.,.,.,.,.,7.56,.,0.0179,.,0.0117,0.0287,?
CS(=O)(=O)N1CCC(Oc2ccccc2C(=O)NC2CCOC2)CC1 (configuration not stated),.,.,.,.,.,.,/,/,/,/,/,/
CCCc1nc2nc(C)c(NS(=O)(=O)c3ccc(C4CCCCC4)cc3)c(=O)n2[nH]1,.,.,/,.,.,/,/,/,/,/,/,/
